Columns and labels:
[1] = Stability of the compound in rat plasma assessed as drug recovery; type: ADME, cell-free
[2] = Drug uptake in Sprague-Dawley rat plasma at 0.79 mg/kg, po administered as LKT formulation measured within 1 hrs by UPLC-MS/MS analysis; type: ADME, organism-based
Procedure, shortened: (§1)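 Jugular-cannulated male SD rats (225 ± 25 g, n = 4) were fasted 12–16 h and given one oral gavage of LKT (366 mg/kg) or OPMS liquid (0.8 mL/kg) in water at 4 mL/kg, with dosing normalized to MTG human equivalent dose. Plasma was sampled from predose to 24 h and measured by UPLC–MS/MS (LLOQ 1 ng/mL). Cmax and Tmax were read from the observed data; Cmax/dose was also reported. Mean ± SEM.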

[3] = Tmax in Sprague-Dawley rat plasma at 0.79 mg/kg, po administered as LKT formulation measured for 24 hrs by UPLC-MS/MS analysis; type: ADME, organism-based; procedure, shortened: as §1
[4] = Tmax in Sprague-Dawley rat plasma at 1.23 mg/kg, po administered as OPMS liquid formulation measured for 24 hrs by UPLC-MS/MS analysis; type: ADME, organism-based; procedure, shortened: as §1
[5] = Stability of the compound in water-methanol mixture (1:1) assessed as drug recovery; type: physicochemical; conditions: buffer
[6] = Cmax in Sprague-Dawley rat plasma at 0.79 mg/kg, po administered as LKT formulation measured for 24 hrs by UPLC-MS/MS analysis; type: ADME, organism-based; set-up: route oral, time 24 hrs, dose 0.79 mg/kg; procedure, shortened: as §1
[7] = Drug uptake in Sprague-Dawley rat plasma at 1.23 mg/kg, po administered as OPMS liquid formulation measured within 1 hrs by UPLC-MS/MS analysis; type: ADME, organism-based; procedure, shortened: as §1
[8] = Cmax in Sprague-Dawley rat plasma at 1.23 mg/kg, po administered as OPMS liquid formulation measured for 24 hrs by UPLC-MS/MS analysis; type: ADME, organism-based; set-up: route oral, time 24 hrs, dose 1.23 mg/kg; procedure, shortened: as §1
[9] = Cmax in Sprague-Dawley rat plasma at <0.1 mg/kg, po administered as LKT formulation measured for 24 hrs by UPLC-MS/MS analysis; type: ADME, organism-based; set-up: route oral, time 24 hrs, dose <0.1; procedure, shortened: as §1
[10] = AUC(0 to 24 hrs) in Sprague-Dawley rat plasma at <0.1 mg/kg, po administered as OPMS liquid formulation measured for 24 hrs by UPLC-MS/MS analysis; type: ADME, organism-based; set-up: route oral, time 24 hrs, dose <0.1
[11] = Cmax in Sprague-Dawley rat plasma at <0.1 mg/kg, po administered as OPMS liquid formulation measured for 24 hrs by UPLC-MS/MS analysis; type: ADME, organism-based; set-up: route oral, time 24 hrs, dose <0.1; procedure, shortened: as §1
[12] = Tmax in Sprague-Dawley rat plasma at <0.1 mg/kg, po administered as OPMS liquid formulation measured for 24 hrs by UPLC-MS/MS analysis; type: ADME, organism-based; procedure, shortened: as §1
[13] = AUC(0 to 24 hrs) in Sprague-Dawley rat plasma at <0.1 mg/kg, po administered as LKT formulation measured for 24 hrs by UPLC-MS/MS analysis; type: ADME, organism-based; set-up: route oral, time 24 hrs, dose <0.1
[14] = Tmax in Sprague-Dawley rat plasma at <0.1 mg/kg, po administered as LKT formulation measured for 24 hrs by UPLC-MS/MS analysis; type: ADME, organism-based; procedure, shortened: as §1
[15] = AUC(0 to 24 hrs) in Sprague-Dawley rat plasma at […], po administered as OPMS liquid formulation measured for 24 hrs by UPLC-MS/MS analysis; type: ADME, organism-based; set-up: route oral, dose 0.18 mg/kg, time 24 hrs
[16] = AUC(0 to 24 hrs) in Sprague-Dawley rat plasma at 0.13 mg/kg, po administered as LKT formulation measured for 24 hrs by UPLC-MS/MS analysis; type: ADME, organism-based; set-up: route oral, time 24 hrs, dose 0.13 mg/kg
[17] = Cmax in Sprague-Dawley rat plasma at […], po administered as OPMS liquid formulation measured for 24 hrs by UPLC-MS/MS analysis; type: ADME, organism-based; set-up: route oral, time 24 hrs, dose 0.18 mg/kg
[18] = Dose normalized Cmax in po dosed rat plasma; type: ADME, organism-based; conditions: in vivo
[19] = Dose normalized Cmax in Sprague-Dawley rat plasma at 0.13 mg/kg, po administered as LKT formulation measured for 24 hrs by UPLC-MS/MS analysis; type: ADME, organism-based; conditions: in vivo; procedure, shortened: as §1
[20] = Dose normalized AUC(0-24 hrs) in po dosed rat plasma; type: ADME, organism-based; conditions: in vivo
[21] = Dose normalized AUC(0 to 24 hrs) in Sprague-Dawley rat plasma at 0.13 mg/kg, po administered as LKT formulation measured for 24 hrs by UPLC-MS/MS analysis; type: ADME, organism-based; conditions: in vivo
[22] = Tmax in Sprague-Dawley rat plasma at […], po administered as OPMS liquid formulation measured for 24 hrs by UPLC-MS/MS analysis; type: ADME, organism-based; conditions: dose 0.18 mg/kg
[23] = Dose normalized AUC(0 to 24 hrs) in Sprague-Dawley rat plasma at […], po administered as OPMS liquid formulation measured for 24 hrs by UPLC-MS/MS analysis; type: ADME, organism-based; conditions: in vivo, dose 0.18 mg/kg
[24] = Dose normalized Cmax in Sprague-Dawley rat plasma at […], po administered as OPMS liquid formulation measured for 24 hrs by UPLC-MS/MS analysis; type: ADME, organism-based; conditions: in vivo, dose 0.18 mg/kg
[25] = Tmax in Sprague-Dawley rat plasma at 0.13 mg/kg, po administered as LKT formulation measured for 24 hrs by UPLC-MS/MS analysis; type: ADME, organism-based; procedure, shortened: as §1

## CC[C@H]1CN2CCc3c([nH]c4cccc(OC)c34)[C@@H]2C[C@@H]1/C(=C\OC)C(=O)OC
[1]
  Drug recovery: > 90%
[2]
  concentration at 1 h: < 1 ng/mL
[3]
  Tmax: 10 min
[4]
  Tmax: 5 min
[5]
  Drug recovery: > 80%
[6]
  Cmax: 2.9 ng/mL
[7]
  concentration at 1 h: < 1 ng/mL
[8]
  Cmax: 2.9 ng/mL

## CC[C@@H]1CN2CC[C@@]3(O)C(=Nc4cccc(OC)c43)[C@@H]2C[C@@H]1/C(=C\OC)C(=O)OC
[1]
  Drug recovery: > 90%
[9]
  Cmax: 4.3 ng/mL
[5]
  Drug recovery: > 80%
[10]
  AUC(0-t) at 24 h: 41 ng·h/mL
[11]
  Cmax: 4 ng/mL
[12]
  Tmax: 186 min
[13]
  AUC(0-t) at 24 h: 17.4 ng·h/mL
[14]
  Tmax: 54 min

## CC[C@@H]1CN2CCc3c([nH]c4ccccc34)[C@@H]2C[C@@H]1/C(=C\OC)C(=O)OC [CORYNANRHEIDINE]
[1]
  Drug recovery: > 90%
[15]
  AUC(0-t) at 24 h: 30.4 ng·h/mL
[16]
  AUC(0-t) at 24 h: 8.2 ng·h/mL
[17]
  Cmax at 24 h: 3.1 ng/mL
[18]
  Cmax/dose: 10.7 ng/mL
[5]
  Drug recovery: > 80%
[19]
  Cmax/dose: 14 kg·ng/mL/mg
[20]
  AUC/dose: 138.8 kg·ng·h/mL/mg
[21]
  AUC/dose: 63.1 kg·ng·h/mL/mg
[22]
  Tmax at 24 h: 186 min
[23]
  AUC/dose: 152.2 kg·ng·h/mL/mg
[24]
  Cmax/dose: 15.6 kg·ng/mL/mg
[25]
  Tmax: 60 min

## CC[C@@H]1CN2CC[C@]3(C(=O)Nc4ccccc43)[C@@H]2C[C@@H]1/C(=C\OC)C(=O)OC [CORYNOXINE B]
[1]
  Drug recovery: > 90%
[5]
  Drug recovery: > 80%

## CC[C@@H]1CN2CC[C@@]3(C(=O)Nc4ccccc43)[C@@H]2C[C@@H]1/C(=C\OC)C(=O)OC [CORYNOXINE]
[1]
  Drug recovery: > 90%
[5]
  Drug recovery: > 80%

— ChEMBL document CHEMBL4834399, “Pharmacokinetics of Eleven Kratom Alkaloids Following an Oral Dose of Either Traditional or Commercial Kratom Products in Rats” (J Nat Prod, 2021)
